Source: ChEMBL document CHEMBL5303300, “EUbOPEN Chemogenomics Library - Multiplex” (2023)
Where “and” joins values, the source holds several entries; their conditions need not be identical. Identical values can stand only once.

What was measured:
HEK-293T = test: Multiplex assay against HEK293T; assay type: toxicity, cell-based; details: human, number of replicates 2
How it was run: (§1)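 Cells stained live at seeding with Hoechst33342, BioTracker Green Microtubule Cytoskeleton Dye, MitoTracker Red and Annexin V Alexa Fluor 680 were imaged on a CQ1 microscope at 37°C and 5% CO2 after compound addition. Their classification by CellPathfinder machine-learning gating ran from Hoechst high-intensity objects versus normal cells, to healthy, pyknosed or fragmented nuclei among normal cells, to mitotic or apoptotic among pyknosed cells. Tubulin, mitochondrial-mass and membrane-permeability phenotypes are per cents of healthy-nucleus cells.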

Fibroblast = test: Multiplex assay against human fibroblast; assay type: toxicity, cell-based; details: number of replicates 2; how it was run: as §1
[1] = 24 h, 10 µM, compound concentration 10 uM
[2] = 48 h, 1 µM, compound concentration 1 uM
[3] = 48 h, 10 µM, compound concentration 10 uM
[4] = 12 h, 1 µM, compound concentration 1 uM
[5] = 12 h, 10 µM, compound concentration 10 uM
[6] = 24 h, 1 µM, compound concentration 1 uM

`Cc1onc(-c2ccccc2Cl)c1C(=O)N(C)c1ccc(Cl)cc1` was tested. Which “Population Mitotic Cells (%)” value (HEK-293T; [1]) did it give?
Its value is 63% and 76%.

What about the “Population Normal (%)” value (HEK-293T; [1]) of the same compound?
Its value is 94% and 91%.

What about the “Population Pyknosed Nuclei (%)” value (HEK-293T; [1]) of the same compound?
The value was 9% and 7%.

And the “Population Tubulin-Different-Phenotype (%)” value (HEK-293T; [1])?
The value was 51% and 30%.

And the “Total Cell Count” value (HEK-293T; [1])?
The value was 757 and 965.

What about the “Population Apoptotic (%)” value (HEK-293T; [2]) of the same compound?
Its value is 12% and 17%.

And the “Population Fragmented Nuclei (%)” value (HEK-293T; [2])?
Its value is 11% and 9%.

What about the “Population Healthy Nuclei (%)” value (HEK-293T; [2]) of the same compound?
The value was 84% and 87%.

And the “Population Hoechst High Intensity Objects (%)” value (HEK-293T; [2])?
Its value is 8%.

What about the “Population Membrane Permeable-Phenotype (%)” value (HEK-293T; [2]) of the same compound?
The value was 4%.

What about the “Population Mitochondria Different-Phenotype (%)” value (HEK-293T; [2]) of the same compound?
The value was 1% and 0%.

And the “Population Mitotic Cells (%)” value (HEK-293T; [2])?
The value was 87% and 82%.

What about the “Population Normal (%)” value (HEK-293T; [2]) of the same compound?
The value was 91%.

And the “Population Pyknosed Nuclei (%)” value (HEK-293T; [2])?
Its value is 3% and 2%.

And the “Population Tubulin-Different-Phenotype (%)” value (HEK-293T; [2])?
The value was 8% and 11%.

And the “Total Cell Count” value (HEK-293T; [2])?
The value was 2361 and 2103.

And the “Population Apoptotic (%)” value (HEK-293T; [3])?
The value was 25% and 17%.

And the “Population Fragmented Nuclei (%)” value (HEK-293T; [3])?
The value was 11% and 14%.

And the “Population Healthy Nuclei (%)” value (HEK-293T; [3])?
The value was 84% and 82%.

What about the “Population Hoechst High Intensity Objects (%)” value (HEK-293T; [3]) of the same compound?
Its value is 8%.

What about the “Population Membrane Permeable-Phenotype (%)” value (HEK-293T; [3]) of the same compound?
Its value is 6%.

And the “Population Mitochondria Different-Phenotype (%)” value (HEK-293T; [3])?
Its value is 2% and 0%.

And the “Population Mitotic Cells (%)” value (HEK-293T; [3])?
Its value is 75% and 82%.

And the “Population Normal (%)” value (HEK-293T; [3])?
Its value is 91%.

What about the “Population Pyknosed Nuclei (%)” value (HEK-293T; [3]) of the same compound?
The value was 4% and 2%.

And the “Population Tubulin-Different-Phenotype (%)” value (HEK-293T; [3])?
The value was 33% and 16%.

And the “Total Cell Count” value (HEK-293T; [3])?
The value was 1552 and 2354.

What about the “Population Apoptotic (%)” value (Fibroblast; [4]) of the same compound?
The value was 35%.

And the “Population Fragmented Nuclei (%)” value (Fibroblast; [4])?
Its value is 11% and 12%.

What about the “Population Healthy Nuclei (%)” value (Fibroblast; [4]) of the same compound?
The value was 66% and 69%.

What about the “Population Hoechst High Intensity Objects (%)” value (Fibroblast; [4]) of the same compound?
The value was 0%.

What about the “Population Membrane Permeable-Phenotype (%)” value (Fibroblast; [4]) of the same compound?
Its value is 6% and 8%.

What about the “Population Mitochondria Different-Phenotype (%)” value (Fibroblast; [4]) of the same compound?
Its value is 0%.

And the “Population Mitotic Cells (%)” value (Fibroblast; [4])?
Its value is 64%.

And the “Population Normal (%)” value (Fibroblast; [4])?
Its value is 100%.

And the “Population Pyknosed Nuclei (%)” value (Fibroblast; [4])?
The value was 22% and 18%.

What about the “Population Tubulin-Different-Phenotype (%)” value (Fibroblast; [4]) of the same compound?
Its value is 16% and 12%.

What about the “Total Cell Count” value (Fibroblast; [4]) of the same compound?
The value was 167 and 197.

What about the “Population Apoptotic (%)” value (Fibroblast; [5]) of the same compound?
The value was 36% and 47%.

And the “Population Fragmented Nuclei (%)” value (Fibroblast; [5])?
Its value is 8%.

What about the “Population Healthy Nuclei (%)” value (Fibroblast; [5]) of the same compound?
Its value is 67% and 72%.

And the “Population Hoechst High Intensity Objects (%)” value (Fibroblast; [5])?
Its value is 0%.

What about the “Population Membrane Permeable-Phenotype (%)” value (Fibroblast; [5]) of the same compound?
Its value is 8% and 11%.

And the “Population Mitochondria Different-Phenotype (%)” value (Fibroblast; [5])?
Its value is 2%.

And the “Population Mitotic Cells (%)” value (Fibroblast; [5])?
The value was 63% and 52%.

What about the “Population Normal (%)” value (Fibroblast; [5]) of the same compound?
The value was 100%.

What about the “Population Pyknosed Nuclei (%)” value (Fibroblast; [5]) of the same compound?
The value was 24% and 18%.

What about the “Population Tubulin-Different-Phenotype (%)” value (Fibroblast; [5]) of the same compound?
The value was 18% and 15%.

What about the “Total Cell Count” value (Fibroblast; [5]) of the same compound?
The value was 185 and 192.

What about the “Population Apoptotic (%)” value (Fibroblast; [6]) of the same compound?
Its value is 44% and 31%.

What about the “Population Fragmented Nuclei (%)” value (Fibroblast; [6]) of the same compound?
The value was 8% and 13%.

And the “Population Healthy Nuclei (%)” value (Fibroblast; [6])?
The value was 66% and 64%.

What about the “Population Hoechst High Intensity Objects (%)” value (Fibroblast; [6]) of the same compound?
Its value is 0%.

And the “Population Membrane Permeable-Phenotype (%)” value (Fibroblast; [6])?
Its value is 7% and 6%.

And the “Population Mitochondria Different-Phenotype (%)” value (Fibroblast; [6])?
Its value is 0%.

And the “Population Mitotic Cells (%)” value (Fibroblast; [6])?
Its value is 55% and 68%.

What about the “Population Normal (%)” value (Fibroblast; [6]) of the same compound?
Its value is 100%.

What about the “Population Pyknosed Nuclei (%)” value (Fibroblast; [6]) of the same compound?
Its value is 24% and 22%.

What about the “Population Tubulin-Different-Phenotype (%)” value (Fibroblast; [6]) of the same compound?
The value was 13% and 9%.

And the “Total Cell Count” value (Fibroblast; [6])?
Its value is 157 and 204.

And the “Population Apoptotic (%)” value (Fibroblast; [1])?
Its value is 56% and 57%.

And the “Population Fragmented Nuclei (%)” value (Fibroblast; [1])?
Its value is 5% and 8%.

What about the “Population Healthy Nuclei (%)” value (Fibroblast; [1]) of the same compound?
The value was 72% and 74%.

What about the “Population Hoechst High Intensity Objects (%)” value (Fibroblast; [1]) of the same compound?
Its value is 0%.

And the “Population Membrane Permeable-Phenotype (%)” value (Fibroblast; [1])?
Its value is 5% and 8%.

What about the “Population Mitochondria Different-Phenotype (%)” value (Fibroblast; [1]) of the same compound?
Its value is 4% and 0%.

What about the “Population Mitotic Cells (%)” value (Fibroblast; [1]) of the same compound?
The value was 43% and 42%.

And the “Population Normal (%)” value (Fibroblast; [1])?
The value was 100% and 99%.

And the “Population Pyknosed Nuclei (%)” value (Fibroblast; [1])?
The value was 22% and 17%.

And the “Population Tubulin-Different-Phenotype (%)” value (Fibroblast; [1])?
The value was 15% and 11%.

What about the “Total Cell Count” value (Fibroblast; [1]) of the same compound?
Its value is 166 and 203.

And the “Population Apoptotic (%)” value (Fibroblast; [2])?
Its value is 42% and 56%.

What about the “Population Fragmented Nuclei (%)” value (Fibroblast; [2]) of the same compound?
Its value is 8% and 14%.

And the “Population Healthy Nuclei (%)” value (Fibroblast; [2])?
The value was 72% and 68%.

What about the “Population Hoechst High Intensity Objects (%)” value (Fibroblast; [2]) of the same compound?
The value was 0%.

And the “Population Membrane Permeable-Phenotype (%)” value (Fibroblast; [2])?
The value was 2% and 3%.

What about the “Population Mitochondria Different-Phenotype (%)” value (Fibroblast; [2]) of the same compound?
Its value is 0%.

What about the “Population Mitotic Cells (%)” value (Fibroblast; [2]) of the same compound?
The value was 57% and 43%.

And the “Population Normal (%)” value (Fibroblast; [2])?
The value was 100%.

And the “Population Pyknosed Nuclei (%)” value (Fibroblast; [2])?
The value was 18% and 17%.

What about the “Population Tubulin-Different-Phenotype (%)” value (Fibroblast; [2]) of the same compound?
Its value is 9% and 4%.

And the “Total Cell Count” value (Fibroblast; [2])?
The value was 148 and 214.

What about the “Population Apoptotic (%)” value (Fibroblast; [3]) of the same compound?
Its value is 65% and 54%.

And the “Population Healthy Nuclei (%)” value (Fibroblast; [3])?
Its value is 77% and 74%.

What about the “Population Hoechst High Intensity Objects (%)” value (Fibroblast; [3]) of the same compound?
The value was 0%.

And the “Population Membrane Permeable-Phenotype (%)” value (Fibroblast; [3])?
Its value is 7% and 4%.

And the “Population Mitochondria Different-Phenotype (%)” value (Fibroblast; [3])?
The value was 1% and 0%.

And the “Population Mitotic Cells (%)” value (Fibroblast; [3])?
Its value is 34% and 45%.

What about the “Population Normal (%)” value (Fibroblast; [3]) of the same compound?
The value was 100%.

And the “Population Pyknosed Nuclei (%)” value (Fibroblast; [3])?
Its value is 18% and 9%.

And the “Population Tubulin-Different-Phenotype (%)” value (Fibroblast; [3])?
Its value is 11% and 8%.

And the “Total Cell Count” value (Fibroblast; [3])?
The value was 157 and 221.
